Test results reported in ChEMBL document CHEMBL1926683, “Synthesis and anticancer activity of 4β-alkylamidochalcone and 4β-cinnamido linked podophyllotoxins as apoptotic inducing agents” (Eur J Med Chem, 2012).
Activity calls are given as the source filed them. The calls are words filed in the database; no cut-off is given here.

How the values were obtained:
A549 [1] = test: Induction of apoptosis in human A549 cells assessed as nuclear fragmentation at 5 uM after 24 hrs by Hoechst staining-based fluorescent microscopic analysis; format: functional, cell-based
Procedure, shortened: (§1)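 A-549 cells (10,000) were grown on 18-mm coverslips for 24 h, given fresh medium, then treated 24 h. Vehicle control was 0.001% DMSO. Hoechst 33258 was added to medium at […]. Apoptotic cells were quantified manually by field counts scoring cytoplasmic condensation, apoptotic bodies, nuclear fragmentation and relative fluorescence.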

A549 [2] = test: Induction of apoptosis in human A549 cells assessed as induction of DNA fragmentation at 5 uM after 48 hrs by agarose gel electrophoresis; format: functional, cell-based
Procedure, shortened: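 A-549 cells (1 × 10⁶, six-well plates) were treated 48 h after 24 h attachment. Cells were pelleted, PBS-washed and lysed. Supernatant was treated with 10% SDS and RNase-A for 2 h at 56 °C, then proteinase K for 2 h at 37 °C. DNA was precipitated with ammonium acetate and ice-cold ethanol at −80 °C, pelleted, washed with 80% ethanol, and run for ladder pattern against a 50 bp marker.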

A549 [3] = test: Induction of apoptosis in human A549 cells assessed as presence of apoptotic bodies at 5 uM after 24 hrs by Hoechst staining-based fluorescent microscopic analysis; format: functional, cell-based; procedure, shortened: as §1
A549 [4] = test: Cell cycle arrest in human A549 cells assessed as accumulation at G2/M phase at 5 uM after by propidium iodide staining-based fluorescence analysis (reference value: 9.27%); format: functional
A549 [5] = test: Induction of apoptosis in human A549 cells assessed as cytoplasmic condensation at 5 uM after 24 hrs by Hoechst staining-based fluorescent microscopic analysis; format: functional, cell-based; procedure, shortened: as §1
A549 [6] = test: Cell cycle arrest in human A549 cells assessed as accumulation at G0/G1 phase at 1 uM after by propidium iodide staining-based fluorescence analysis (reference value: 83.43%); format: functional
A549 [7] = test: Induction of apoptosis in human A549 cells assessed as cytoplasmic condensation at 2 uM after 24 hrs by Hoechst staining-based fluorescent microscopic analysis; format: functional, cell-based; procedure, shortened: as §1
A549 [8] = test: Induction of apoptosis in human A549 cells assessed as presence of apoptotic bodies at 2 uM after 24 hrs by Hoechst staining-based fluorescent microscopic analysis; format: functional, cell-based; procedure, shortened: as §1
A549 [9] = test: Cell cycle arrest in human A549 cells assessed as accumulation at subG1 phase at 5 uM after by propidium iodide staining-based fluorescence analysis (reference value: 2.74%); format: functional
A549 [10] = test: Cell cycle arrest in human A549 cells assessed as accumulation at G0/G1 phase at 5 uM after by propidium iodide staining-based fluorescence analysis (reference value: 83.43%); format: functional
A549 [11] = test: Cell cycle arrest in human A549 cells assessed as accumulation at S phase at 1 uM after by propidium iodide staining-based fluorescence analysis (reference value: 2.74%); format: functional
A-375 = test: Anticancer activity against human A375 cells after 48 hrs by MTT assay; format: functional, cell-based; settings: A-375, 48 h
Procedure, shortened: (§2)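 MTT assay. Cells seeded at 1 × 10⁴/well in DMEM with 10% FBS and held 24 h at 37 °C in CO₂. Compounds were diluted in culture medium and added alongside vehicle controls, then incubated 48 h. MTT (5 mg/ml stock) was added for 4 h. Supernatant was removed, formazan dissolved in DMSO, and absorbance read at 540 nm.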

A549 [12] = test: Induction of apoptosis in human A549 cells assessed as nuclear fragmentation at 2 uM after 24 hrs by Hoechst staining-based fluorescent microscopic analysis; format: functional, cell-based; procedure, shortened: as §1
MCF7 = test: Anticancer activity against human MCF7 cells after 48 hrs by MTT assay; format: functional, cell-based; settings: MCF7, 48 h; procedure, shortened: as §2
A549 [13] = test: Cell cycle arrest in human A549 cells assessed as accumulation at subG1 phase at 1 uM after by propidium iodide staining-based fluorescence analysis (reference value: 2.74%); format: functional
A549 [14] = test: Cell cycle arrest in human A549 cells assessed as accumulation at G2/M phase at 1 uM after by propidium iodide staining-based fluorescence analysis (reference value: 9.27%); format: functional
ACHN = test: Anticancer activity against human ACHN cells after 48 hrs by MTT assay; format: functional, cell-based; procedure, shortened: as §2
A549 [15] = test: Induction of apoptosis in human A549 cells assessed as caspase 3 activation using Ac-DEVD as substrate at 2 uM after 48 hrs by fluorometric analysis relative to control; format: functional
Procedure, shortened: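 A-549 cells were seeded at 2.5 × 10⁵/well and treated. Cells were scraped into PBS, pelleted, lysed on ice 20–30 min, and cleared at 13,200 rpm. Lysate was mixed with 2X assay buffer and Ac-DEVD-AFC substrate and reacted 1 h. AFC fluorescence (ex 400, em 505 nm) was read every 5 min, expressed as fold over control. Mean of two experiments in triplicate.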

HT-29 = test: Anticancer activity against human HT-29 cells after 48 hrs by MTT assay; format: functional, cell-based; settings: HT-29, 48 h; procedure, shortened: as §2
A549 [16] = test: Cell cycle arrest in human A549 cells assessed as accumulation at S phase at 5 uM after by propidium iodide staining-based fluorescence analysis (reference value: 2.74%); format: functional
A549 [17] = test: Anticancer activity against human A549 cells after 48 hrs by MTT assay; format: functional, cell-based; settings: A549, 48 h; procedure, shortened: as §2

Structure (SMILES) | Activity (A549 [1]) | Activity (A549 [2]) | Activity (A549 [3]) | Activity (A549 [5]) | Activity (A549 [6]) [%] | Activity (A549 [7]) | Activity (A549 [8]) | Activity (A549 [11]) [%] | IC50 (A-375) [µM] | Activity (A549 [12]) | IC50 (MCF7) [µM] | Activity (A549 [13]) [%] | Activity (A549 [14]) [%] | IC50 (ACHN) [µM] | fold change (FC) (A549 [15]) | IC50 (HT-29) [µM] | IC50 (A549 [17]) [µM] | further results
COc1cc([C@@H]2c3cc4c(cc3[C@@H](NC(=O)/C=C/c3ccc(C(F)(F)F)cc3)[C@H]3COC(=O)[C@H]23)OCO4)cc(OC)c1OC | Active | Active | Active | Active | 45.23 | Active | Active | 9.54 | 18 | Active | 19.2 | 4.51 | 38.11 | 2.18 | 4 | 0.37 | 2.1 | Activity (A549 [4]): 43.39%; Activity (A549 [9]): 4.43%; Activity (A549 [10]): 39.84%; Activity (A549 [16]): 10.16%
COc1cc([C@@H]2c3cc4c(cc3[C@@H](NC(=O)/C=C/c3ccccc3)[C@H]3COC(=O)[C@H]23)OCO4)cc(OC)c1OC | Active | Active | Active | Active | 23.39 | Active | Active | 9.5 | 13.4 | Active | 19.7 | 3.29 | 61.89 | 3.91 | 4 | 2.36 | 2.7 | Activity (A549 [4]): 67.78%; Activity (A549 [9]): 2.62%; Activity (A549 [10]): 18.65%; Activity (A549 [16]): 8.64%
COc1cc([C@@H]2c3cc4c(cc3[C@@H](O[C@@H]3O[C@@H]5CO[C@@H](C)O[C@H]5[C@H](O)[C@H]3O)[C@H]3COC(=O)[C@H]23)OCO4)cc(OC)c1O [ETOPOSIDE] | Active | Active | Active | Active | 69.82 | Active | Active | 7.23 | 1.39 | Active | 0.68 | 2.89 | 19.21 | 7.61 | 6 | 1.81 | 2.34 | 
COc1cc(/C=C/C(=O)c2cccc([N+](=O)[O-])c2)ccc1OCC(=O)N[C@@H]1c2cc3c(cc2[C@@H](c2cc(OC)c(OC)c(OC)c2)[C@H]2C(=O)OC[C@@H]21)OCO3 |  |  |  |  |  |  |  |  | 5.3 |  | 6.7 |  |  | 13.2 |  | 8.41 | 9 | 
COc1cc(/C=C/C(=O)c2cc(OC)c(OC)c(OC)c2)ccc1OCC(=O)N[C@@H]1c2cc3c(cc2[C@@H](c2cc(OC)c(OC)c(OC)c2)[C@H]2C(=O)OC[C@@H]21)OCO3 |  |  |  |  |  |  |  |  | 7.8 |  | 14.9 |  |  | 8.51 |  | 9.54 | 10.7 | 
COc1cc(/C=C/C(=O)c2cccc([N+](=O)[O-])c2)ccc1OCCCCCC(=O)N[C@@H]1c2cc3c(cc2[C@@H](c2cc(OC)c(OC)c(OC)c2)[C@H]2C(=O)OC[C@@H]21)OCO3 |  |  |  |  |  |  |  |  | 10.8 |  | 18.1 |  |  | 11.9 |  | 8.75 | 10.7 | 
COc1ccc(C(=O)/C=C/c2ccc(OCCCCCC(=O)N[C@@H]3c4cc5c(cc4[C@@H](c4cc(OC)c(OC)c(OC)c4)[C@H]4C(=O)OC[C@@H]43)OCO5)c(OC)c2)cc1 |  |  |  |  |  |  |  |  | 13 |  | 12 |  |  | 10 |  | 16 | 19 | 
COc1cc(/C=C/C(=O)c2c(C)nc3ccccc3c2C)ccc1OCCCCCC(=O)N[C@@H]1c2cc3c(cc2[C@@H](c2cc(OC)c(OC)c(OC)c2)[C@H]2C(=O)OC[C@@H]21)OCO3 |  |  |  |  |  |  |  |  | 10.3 |  | 8.6 |  |  | 10.7 |  | 11.8 | 10.6 | 
COc1cc(/C=C/C(=O)c2c(C)nc3ccccc3c2C)ccc1OCC(=O)N[C@@H]1c2cc3c(cc2[C@@H](c2cc(OC)c(OC)c(OC)c2)[C@H]2C(=O)OC[C@@H]21)OCO3 |  |  |  |  |  |  |  |  | 14.5 |  | 13.8 |  |  | 10.8 |  | 12.3 | 15.4 | 
